# Experimental data as given in publication PMC5333931 (ACS chemical neuroscience, 2016).
# Experiments:
# 5-HT2A receptors [1] = molecular target: T1, 5-HT2A receptors (Homo sapiens, UniProt P28223); assay type: cell-based; settings: 10 µM compound, 1 µM 5-HT, TEVC
# GIRK4* channel = molecular target: T2, GIRK4* channel (Homo sapiens, UniProt P48544, S143T); assay: TEVC, oocytes expressing GIRK4* alone versus GIRK4* and 5-HT2A receptors; assay type: cell-based; settings: 50 µM or higher; suggests direct inhibition of GIRK4* channel
# T2 sequence (P48544 1-419 S143T): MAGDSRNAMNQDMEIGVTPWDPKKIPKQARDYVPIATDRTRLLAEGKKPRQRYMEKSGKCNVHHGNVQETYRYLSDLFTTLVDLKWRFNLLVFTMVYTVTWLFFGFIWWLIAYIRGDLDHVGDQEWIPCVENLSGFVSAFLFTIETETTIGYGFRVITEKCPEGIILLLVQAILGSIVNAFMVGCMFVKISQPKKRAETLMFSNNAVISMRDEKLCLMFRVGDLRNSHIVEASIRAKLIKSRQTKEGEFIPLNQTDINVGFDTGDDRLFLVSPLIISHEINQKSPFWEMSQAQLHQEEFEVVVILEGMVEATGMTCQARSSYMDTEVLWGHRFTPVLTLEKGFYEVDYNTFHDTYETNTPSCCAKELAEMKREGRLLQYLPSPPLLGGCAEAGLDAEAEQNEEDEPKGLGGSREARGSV
# 5-HT2A receptors [2] = molecular target: T1, 5-HT2A receptors; assay: TEVC, compounds alone; assay type: cell-based
# Method in brief: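 Xenopus oocytes were injected with 2 ng 5-HT2A receptor plus 2 ng GIRK4* and held at 18 °C for 1–4 days. Basal GIRK4* current was taken per trace as the inward current difference with versus without 3 mM BaCl2. Read-out was current inhibition.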
# 5-HT2 receptor [3] = settings: 5-HT-induced inositol phosphate production; cited from earlier work
# 5-HT2 receptor [4] = settings: rats, drug discrimination; cited from earlier work
# 5-HT2A receptors [5] = molecular target: T1, 5-HT2A receptors; assay: [3H]ketanserin competition binding in HEK293 cell membrane preparations; settings: for fold lower binding affinity than risperidone (1): [3H]ketanserin, HEK293 membranes
# 5-HT2A receptors [6] = molecular target: T1, 5-HT2A receptors; assay: Intracellular Ca2+ release; assay type: cell-based
# T1 sequence (P28223 whole entry): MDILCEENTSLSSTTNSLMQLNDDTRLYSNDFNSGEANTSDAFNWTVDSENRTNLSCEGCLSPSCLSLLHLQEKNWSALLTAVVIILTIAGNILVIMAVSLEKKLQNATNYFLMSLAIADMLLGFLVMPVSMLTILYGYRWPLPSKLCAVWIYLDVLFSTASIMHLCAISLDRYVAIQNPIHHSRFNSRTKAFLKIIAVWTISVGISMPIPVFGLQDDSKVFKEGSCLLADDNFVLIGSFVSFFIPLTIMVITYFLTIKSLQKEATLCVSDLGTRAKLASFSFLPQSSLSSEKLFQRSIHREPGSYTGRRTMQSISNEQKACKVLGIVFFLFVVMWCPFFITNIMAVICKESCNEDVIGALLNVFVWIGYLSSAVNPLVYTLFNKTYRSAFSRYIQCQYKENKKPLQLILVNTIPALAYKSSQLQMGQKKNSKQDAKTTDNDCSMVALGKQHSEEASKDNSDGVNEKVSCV
SMILES,antagonism of 5-HT responses at highest concentration tested (5-HT2A receptors [1]),current inhibition in oocytes expressing GIRK4* alone versus GIRK4* and 5-HT2A receptors (GIRK4* channel),"concentration yielding significant current inhibition by compound alone (5-HT2A receptors [2]; oocytes, no 5-HT) [µM]",antagonist action in vitro (5-HT2 receptor [3]),antagonist action in vivo (5-HT2 receptor [4]),fold lower binding affinity than risperidone (1) (5-HT2A receptors [5]),IC50 (5-HT2A receptors [6]) [µM],agonism of compound alone (5-HT2A receptors [2]; concentrations tested up to 50 µM),Ki (5-HT2A receptors [5]) [µM],binding affinity relative to risperidone (5-HT2A receptors [5])
Cl.Fc1ccc2c(C3CCN(CCCCN4CCCCC4)CC3)noc2c1 [compound 3],no significant effects,no significant differences,≥ 5,–,–,–,–,–,–,–
"Fc1ccc2c(C3CCNCC3)noc2c1 [compound 5, 6-fluoro-3-(piperidin-4-yl)benzisoxazole]",significant inhibition,–,–,potent 5-HT2 receptor antagonist,potent 5-HT2 receptor antagonist,13.5 fold,20.1 ± 2.24,did not exhibit significant agonism,–,–
"Cl.O=C(CCCN1CCC(c2noc3cc(F)ccc23)CC1)N1CCCCC1 [compound 2, 4-(4-(6-Fluorobenzisoxazol-3-yl)piperidin-1-yl)-1-(piperidin-1-yl)butan-1-one Hydrochloride]",–,no significant differences,–,–,–,–,16.7 ± 1.39,–,0.0398,–
"CN1CCC(c2noc3cc(F)ccc23)CC1.Cl [compound 4, 6-Fluoro-3-(1-methylpiperidin-4-yl)benzisoxazole Hydrochloride]",significant inhibition,–,–,–,–,2- to 8 fold,7.4 ± 1.45,–,–,half that of risperidone
